Source: ChEMBL document CHEMBL1649081, “Arylpiperazines for management of benign prostatic hyperplasia: design, synthesis, quantitative structure-activity relationships, and pharmacokinetic studies” (J Med Chem, 2011)
Values joined by “and” are separate entries in the source; they are usually repeats but may differ in a detail not shown here. Equal entries are not always repeated. Active and inactive are the calls of the source. The rule behind the calls is not given here.

What was measured:
[1] = (§1) […] in Sprague-Dawley rat model […] assessed as reduction in prostate weight at 10 mg/k, po administered daily for 21 days measured after 24 hrs post last dose; assay type: functional
Method in brief: (§2)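 Adult mature Sprague-Dawley rats (n = 5) received an oral 10.0 mg/kg dose as a water/gum acacia suspension daily for 21 days. Controls received vehicle, and a reference antiandrogen served as positive control. At autopsy 24 h after the last dose, prostates were dissected and weighed.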

Cancer cell lines = test: as §1; assay type: functional; method in brief: as §2
[2] = Ratio of drug level in hypothalamus to prostate in Sprague-Dawley rat at 10 mg/kg, po administered as single dos; assay type: ADME, organism-based; design: dose 10 mg/kg, route oral; settings: in vivo
Method in brief: (§3)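 Male Sprague-Dawley rats were fasted overnight (12-16 h) and given a single oral 10 mg/kg dose, n = 3 per time point. Animals were killed at intervals up to 24 h and serum, prostate and hypothalamus collected; hypothalamus was pooled from three rats. Analysis was by HPLC (0.01 M sodium acetate pH 6.0/acetonitrile 30:70; LLOQ 10 ng/mL), with noncompartmental parameters.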

LNCaP [3] = test: Anticancer activity against human LNCAP cells assessed as change in PSA gene expression at 10 umol after 48 hrs by RT-PCR analysis; assay type: functional
Method in brief: (§4)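 LNCaP cells (androgen-dependent human prostate cancer) were grown in RPMI-1640 with 10% FCS, 100 units/mL penicillin G and 100 μg/mL streptomycin on gelatin-coated plates. They were treated at 10 μmol for 48 h, with flutamide as positive control. PSA is reported as fold change relative to untreated control.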

[4] = Cmax in Sprague-Dawley rat prostate gland at 10 mg/kg, po administered as single dose after 2 hrs; assay type: ADME, organism-based; design: dose 10 mg/kg, route oral; method in brief: as §3
Hypothalamus = test: AUC (0 to t) in Sprague-Dawley rat hypothalamus at 10 mg/kg, po administered as single dose; assay type: ADME, organism-based; design: dose 10 mg/kg, route oral; settings: in vivo; method in brief: as §3
[5] = Mean residence time in Sprague-Dawley rat prostate gland at 10 mg/kg, po administered as single dose; assay type: ADME, organism-based; design: dose 10 mg/kg, route oral; method in brief: as §3
[6] = biological target: Estrogen receptor beta (Homo sapiens) (UniProt Q92731); test: Induction of ERbeta in human prostate cells at 10 umol relative to control; assay type: cell-based
Method in brief: (§5)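 ER-α and ER-β mRNA were measured by real-time PCR in two cell types: primary BPH-derived human stromal cells (passages 4-6; DMEM/Ham's F-12, 10% FCS) and LNCaP cells (RPMI-1640, 10% FCS, gelatin-coated). Cells at 80% confluence were treated with 10.0 μmol for 24 h, then total RNA was extracted. Results are fold change versus control, mean ± SE of three values.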

[7] = Cmax in Sprague-Dawley rat serum at 10 mg/kg, po administered as single dose after 1 hr; assay type: ADME, organism-based; design: dose 10 mg/kg, route oral; method in brief: as §3
Serum [8] = test: Clearance in Sprague-Dawley rat serum at 10 mg/kg, po administered as single dose; assay type: ADME, organism-based; design: dose 10 mg/kg, route oral; settings: in vivo; method in brief: as §3
[9] = Cmax in Sprague-Dawley rat hypothalamus at 10 mg/kg, po administered as single dose after 2 hrs; assay type: ADME, organism-based; design: dose 10 mg/kg, route oral; method in brief: as §3
[10] = Tmax in Sprague-Dawley rat serum at 10 mg/kg, po administered as single dose after 1 hr; assay type: ADME, organism-based; design: dose 10 mg/kg, route oral; method in brief: as §3
[11] = biological target: T1, Estrogen receptor (Homo sapiens) (UniProt P03372); test: Induction of ERalpha in human LNCAP cells at 10 umol relative to control; assay type: cell-based
T1 sequence (whole entry): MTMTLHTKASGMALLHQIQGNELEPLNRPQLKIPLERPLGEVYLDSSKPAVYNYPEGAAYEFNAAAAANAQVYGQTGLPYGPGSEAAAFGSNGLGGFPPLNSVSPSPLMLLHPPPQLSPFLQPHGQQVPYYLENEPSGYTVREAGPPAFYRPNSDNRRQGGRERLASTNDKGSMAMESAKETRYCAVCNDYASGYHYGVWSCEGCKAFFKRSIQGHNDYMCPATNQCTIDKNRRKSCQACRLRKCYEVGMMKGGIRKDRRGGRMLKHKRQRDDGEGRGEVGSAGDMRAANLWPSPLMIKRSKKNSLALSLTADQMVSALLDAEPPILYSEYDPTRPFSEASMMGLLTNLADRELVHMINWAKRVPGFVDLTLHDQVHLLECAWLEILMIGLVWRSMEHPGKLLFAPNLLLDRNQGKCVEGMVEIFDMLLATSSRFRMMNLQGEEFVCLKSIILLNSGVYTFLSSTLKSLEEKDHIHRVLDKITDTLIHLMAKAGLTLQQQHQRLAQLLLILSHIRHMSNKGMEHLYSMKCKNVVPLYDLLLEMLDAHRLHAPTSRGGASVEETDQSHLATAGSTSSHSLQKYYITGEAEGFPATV
Method in brief: (§6)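 LNCaP cells were grown in RPMI-1640 with 10% FCS, penicillin and streptomycin on gelatin-coated plates to 80% confluence, then treated at 10.0 μmol for 24 h, with flutamide as comparator. Total RNA was extracted with Trireagent, and ER-α/ER-β mRNA was measured by real-time PCR. Results are fold change versus control, mean ± SE of three values.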

[12] = Cmax in Sprague-Dawley rat prostate gland at 10 mg/kg, po administered as single dose after 1 hr; assay type: ADME, organism-based; design: dose 10 mg/kg, route oral; method in brief: as §3
[13] = Tmax in Sprague-Dawley rat prostate gland at 10 mg/kg, po administered as single dose after 1 hr; assay type: ADME, organism-based; design: dose 10 mg/kg, route oral; method in brief: as §3
[14] = Tmax in Sprague-Dawley rat hypothalamus at 10 mg/kg, po administered as single dose after 2 hrs; assay type: ADME, organism-based; design: dose 10 mg/kg, route oral; method in brief: as §3
[15] = Tmax in Sprague-Dawley rat prostate gland at 10 mg/kg, po administered as single dose after 2 hrs; assay type: ADME, organism-based; design: dose 10 mg/kg, route oral; method in brief: as §3
[16] = Tmax in Sprague-Dawley rat serum at 10 mg/kg, po administered as single dose after 2 hrs; assay type: ADME, organism-based; design: dose 10 mg/kg, route oral; method in brief: as §3
[17] = Mean residence time in Sprague-Dawley rat serum at 10 mg/kg, po administered as single dose; assay type: ADME, organism-based; design: dose 10 mg/kg, route oral; method in brief: as §3
Serum [18] = test: AUC (0 to t) in Sprague-Dawley rat serum at 10 mg/kg, po administered as single dose; assay type: ADME, organism-based; design: dose 10 mg/kg, route oral; settings: in vivo; method in brief: as §3
[19] = Cmax in Sprague-Dawley rat serum at 10 mg/kg, po administered as single dose after 2 hrs; assay type: ADME, organism-based; design: dose 10 mg/kg, route oral; method in brief: as §3
[20] = Ratio of drug level in serum to prostate in Sprague-Dawley rat at 10 mg/kg, po administered as single dos; assay type: ADME, organism-based, Prostate gland; design: dose 10 mg/kg, route oral; settings: in vivo; method in brief: as §3
[21] = biological target: T1, Estrogen receptor (Homo sapiens); test: Induction of ERalpha in human prostate cells at 10 umol relative to control; assay type: cell-based; method in brief: as §5
[22] = Mean residence time in Sprague-Dawley rat hypothalamus at 10 mg/kg, po administered as single dose; assay type: ADME, organism-based; design: dose 10 mg/kg, route oral; method in brief: as §3
[23] = AUC (0 to t) in Sprague-Dawley rat prostate gland at 10 mg/kg, po administered as single dose; assay type: ADME, organism-based; design: dose 10 mg/kg, route oral; settings: in vivo; method in brief: as §3
[24] = Cmax in Sprague-Dawley rat hypothalamus at 10 mg/kg, po administered as single dose after 1 hr; assay type: ADME, organism-based; design: dose 10 mg/kg, route oral; method in brief: as §3
[25] = Tmax in Sprague-Dawley rat hypothalamus at 10 mg/kg, po administered as single dose after 1 hr; assay type: ADME, organism-based; design: dose 10 mg/kg, route oral; method in brief: as §3
LNCaP [26] = test: Anticancer activity against human LNCAP cells assessed as change in PSA gene expression at 10 umol after 48 hrs by RT-PCR analysis relative to control; assay type: functional; method in brief: as §4
[27] = biological target: Estrogen receptor beta (Homo sapiens) (UniProt Q92731); test: Induction of ERbeta in human LNCAP cells at 10 umol relative to control; assay type: cell-based; method in brief: as §6

Estrogen receptor beta (Homo sapiens), sequence (Q92731 whole entry): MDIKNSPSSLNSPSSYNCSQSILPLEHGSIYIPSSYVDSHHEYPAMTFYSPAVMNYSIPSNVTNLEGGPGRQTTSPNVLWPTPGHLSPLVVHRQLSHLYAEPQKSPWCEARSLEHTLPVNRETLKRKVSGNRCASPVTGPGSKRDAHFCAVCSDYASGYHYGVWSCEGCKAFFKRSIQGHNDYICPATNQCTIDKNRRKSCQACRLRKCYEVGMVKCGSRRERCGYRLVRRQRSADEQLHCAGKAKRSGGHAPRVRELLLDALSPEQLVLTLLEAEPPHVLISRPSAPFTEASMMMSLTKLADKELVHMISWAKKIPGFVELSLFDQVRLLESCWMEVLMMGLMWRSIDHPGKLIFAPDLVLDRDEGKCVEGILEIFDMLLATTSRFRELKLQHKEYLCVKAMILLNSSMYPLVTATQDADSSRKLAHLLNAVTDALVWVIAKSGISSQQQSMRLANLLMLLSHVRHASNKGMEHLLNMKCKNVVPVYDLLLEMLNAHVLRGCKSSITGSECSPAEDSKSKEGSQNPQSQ

SMILES: O=[N+]([O-])c1ccc(N2CCN(c3cccc(Cl)c3)CC2)c(C(F)(F)F)c1
- inhibition (INH) [1]: 15% and 24%

SMILES: O=C(c1ccccc1[N+](=O)[O-])N1CCN(c2ccccn2)CC1
- inhibition (INH) [1]: 15%

SMILES: O=[N+]([O-])c1ccc(CN2CCN(c3ncccn3)CC2)cc1
- inhibition (INH) [1]: 15% and 24%

SMILES: O=[N+]([O-])c1ccc(CN2CCN(c3cccc(Cl)c3)CC2)cc1
- inhibition (INH) [1]: 15%

SMILES: O=C(c1ccc(C(F)(F)F)cc1)N1CCN(c2ccccn2)CC1
- inhibition (INH) [1]: 15%

SMILES: O=C(c1ccccc1[N+](=O)[O-])N1CCN(c2cccc(C(F)(F)F)c2)CC1
- inhibition (INH) [1]: 15%

SMILES: O=[N+]([O-])c1ccccc1N1CCN(c2cccc(C(F)(F)F)c2)CC1
- Activity (Cancer cell lines): inactive

SMILES: O=[N+]([O-])c1ccc(N2CCN(c3cccc(C(F)(F)F)c3)CC2)c(C(F)(F)F)c1
- Ratio [2]: 0.35
- inhibition (INH) (LNCaP [3]): 90%
- Cmax [4]: 365 ng/g
- AUC (Hypothalamus): 2000 ng·h/g
- MRT [5]: 11 h
- inhibition (INH) [1]: 15% and 24%
- fold change (FC) [6]: 6
- Cmax [7]: 106 ng/mL
- CL (Serum [8]): 0.17 mL/min/kg
- Cmax [9]: 124 ng/g
- Tmax [10]: 0.5 h
- fold change (FC) [11]: 11
- Cmax [12]: 442 ng/g
- Tmax [13]: 1.5 h
- Tmax [14]: 2 h
- Tmax [15]: 6 h
- Tmax [16]: 2 h
- MRT [17]: 6.97 h
- AUC (Serum [18]): 712 ng·h/mL
- Cmax [19]: 139 ng/mL
- Ratio [20]: 0.13
- fold change (FC) [21]: 3
- MRT [22]: 11.6 h
- AUC [23]: 5650 ng·h/g
- Cmax [24]: 99.5 ng/g
- Tmax [25]: 1 h
- fold change (FC) (LNCaP [26]): 0.106
- fold change (FC) [27]: 16

SMILES: O=[N+]([O-])c1ccc(N2CCN(c3ncccn3)CC2)c(C(F)(F)F)c1
- inhibition (INH) [1]: 15% and 24%

SMILES: O=[N+]([O-])c1ccc(N2CCN(c3ccc(F)cc3)CC2)c(C(F)(F)F)c1
- inhibition (INH) [1]: 15% and 24%

SMILES: O=C(c1ccccc1)N1CCN(c2cccc(Cl)c2)CC1
- inhibition (INH) [1]: 10%

SMILES: O=[N+]([O-])c1ccccc1N1CCN(c2cccc(Cl)c2)CC1
- Activity (Cancer cell lines): inactive

SMILES: O=[N+]([O-])c1cc(C(F)(F)F)ccc1N1CCN(c2ncccn2)CC1
- inhibition (INH) [1]: 15% and 24%

SMILES: O=[N+]([O-])c1ccc(N2CCN(c3ccccn3)CC2)c(C(F)(F)F)c1
- inhibition (INH) [1]: 15% and 24%

SMILES: O=[N+]([O-])c1ccc(N2CCN(c3ccccn3)CC2)cc1
- inhibition (INH) [1]: 15% and 24%

SMILES: O=C(c1ccc(C(F)(F)F)cc1)N1CCN(c2cccc(Cl)c2)CC1
- inhibition (INH) [1]: 10%

SMILES: O=[N+]([O-])c1cc(C(F)(F)F)ccc1N1CCN(c2cccc(C(F)(F)F)c2)CC1
- inhibition (INH) [1]: 15% and 24%

SMILES: O=[N+]([O-])c1ccc(CN2CCN(c3ccccn3)CC2)cc1
- inhibition (INH) [1]: 15%

SMILES: O=[N+]([O-])c1ccc(CN2CCN(c3cccc(C(F)(F)F)c3)CC2)cc1
- inhibition (INH) [1]: 15%

SMILES: O=C(c1ccccc1)N1CCN(c2ncccn2)CC1
- inhibition (INH) [1]: 10%

SMILES: O=[N+]([O-])c1ccccc1N1CCN(c2ccccn2)CC1
- inhibition (INH) [1]: 15%

SMILES: O=[N+]([O-])c1cc(C(F)(F)F)ccc1N1CCN(c2ccc(F)cc2)CC1
- inhibition (INH) [1]: 15%

SMILES: O=[N+]([O-])c1cc(C(F)(F)F)ccc1N1CCN(c2cccc(Cl)c2)CC1
- inhibition (INH) [1]: 15%

SMILES: CC(C)C(=O)Nc1ccc([N+](=O)[O-])c(C(F)(F)F)c1 [FLUTAMIDE]
- inhibition (INH) (LNCaP [3]): 99%
- fold change (FC) [11]: 11
- fold change (FC) (LNCaP [26]): 0.01
- fold change (FC) [27]: 14

SMILES: O=[N+]([O-])c1cc(C(F)(F)F)ccc1N1CCN(c2ccccn2)CC1
- inhibition (INH) [1]: 15%

SMILES: O=C(c1ccccc1)N1CCN(c2ccccn2)CC1
- inhibition (INH) [1]: 10%

SMILES: O=C(c1ccc(C(F)(F)F)cc1)N1CCN(c2cccc(C(F)(F)F)c2)CC1
- inhibition (INH) [1]: 15%

SMILES: O=C(c1ccccc1)N1CCN(c2cccc(C(F)(F)F)c2)CC1
- inhibition (INH) [1]: 15%
